Test results taken from ChEMBL document CHEMBL2331220, “Benzimidazole clubbed with triazolo-thiadiazoles and triazolo-thiadiazines: new anticancer agents” (2013).

Legend:
Assay type in all cases: functional
NCI-H226 = assay: Cytotoxicity against human NCI-H226 cells after 48 hrs by SRB assay; conditions: NCI-H226, 48 h
Method in brief: (§1)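 NCI 60-line five-dose screen. Cells were preincubated 24 h at 37 °C under 5% CO2 and 100% humidity, and time-zero plates were TCA-fixed when compound was added. Five 10-fold concentrations (0.01–100) were tested for 48 h. Cells were fixed with cold TCA (final 10%, 60 min, 4 °C), stained with 0.4% SRB for 10 min, and read at 515 nm. GI50, TGI and LC50 came from growth-percentage formulas, with out-of-range values given as > or <.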

SK-MEL-5 = assay: Cytotoxicity against human SK-MEL-5 cells after 48 hrs by SRB assay; conditions: SK-MEL-5, 48 h; method in brief: as §1
KM12 = assay: Cytotoxicity against human KM12 cells after 48 hrs by SRB assay; conditions: KM12, 48 h; method in brief: as §1
OVCAR-5 = assay: Cytotoxicity against human OVCAR5 cells after 48 hrs by SRB assay; conditions: OVCAR-5, 48 h; method in brief: as §1
IGROV-1 [1] = assay: Cytotoxicity against human IGROV1 cells after 48 hrs by SRB assay; conditions: IGROV-1, 48 h; method in brief: as §1
IGROV-1 [2] = assay: Growth inhibition of human IGROV1 cells at 10 uM after 48 hrs by SRB assay relative to control; conditions: IGROV-1, 48 h, read-out: GI
Method in brief: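 NCI single-dose primary screen: compound added at 1 × 10⁻⁵ M, cultures incubated 48 h. Protein stained with sulforhodamine B. Result given as percent growth of treated cells relative to untreated controls, where negative values mean cell kill.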

HOP-62 = assay: Cytotoxicity against human HOP62 cells after 48 hrs by SRB assay; conditions: HOP-62, 48 h; method in brief: as §1
HCC 2998 = assay: Cytotoxicity against human HCC2998 cells after 48 hrs by SRB assay; conditions: HCC 2998, 48 h; method in brief: as §1
NCI-H322M = assay: Cytotoxicity against human NCI-H322M cells after 48 hrs by SRB assay; method in brief: as §1
SK-MEL-28 = assay: Cytotoxicity against human SK-MEL-28 cells after 48 hrs by SRB assay; conditions: SK-MEL-28, 48 h; method in brief: as §1
CCRF-CEM = assay: Cytotoxicity against human CCRF-CEM cells after 48 hrs by SRB assay; method in brief: as §1
HL-60(TB) = assay: Cytotoxicity against human HL-60(TB) cells after 48 hrs by SRB assay; conditions: HL-60, 48 h
Method in brief: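 NCI five-dose screen: cells preincubated 24 h at 37 °C, 5% CO₂, with time-zero plates TCA-fixed. Five 10-fold dilutions (0.01–100) were added and cells incubated for 48 h, then fixed in 10% TCA for 60 min at 4 °C. Staining used 0.4% SRB in 1% acetic acid, solubilised in 10 mM Tris, with A515 read. GI₅₀, TGI and LC₅₀ were derived from Tz, control and test absorbances.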

NCI-H23 = assay: Cytotoxicity against human NCI-H23 cells after 48 hrs by SRB assay; conditions: NCI-H23, 48 h; method in brief: as §1
HCT-15 = assay: Cytotoxicity against human HCT15 cells after 48 hrs by SRB assay; conditions: HCT-15, 48 h; method in brief: as §1
NCI-H522 = assay: Cytotoxicity against human NCI-H522 cells after 48 hrs by SRB assay; conditions: NCI-H522, 48 h; method in brief: as §1
A549 = assay: Cytotoxicity against human A549 cells after 48 hrs by SRB assay; conditions: A549, 48 h; method in brief: as §1
[3] = Cytotoxicity against human EKVX cells after 48 hrs by SRB assay; method in brief: as §1
SF-539 = assay: Cytotoxicity against human SF539 cells after 48 hrs by SRB assay; conditions: SF-539, 48 h; method in brief: as §1
[4] = read-out: LC50 (the source's name)
[5] = read-out: pLC50 (the source's name) (converted)

## O=C(CCc1nnc2sc(-c3ccc(Cl)cc3Cl)nn12)c1nc2ccccc2[nH]1
NCI-H226; read-out: GI50
  GI50: 0.244 µM
NCI-H226; [4]
  CC50: 2.59 µM
NCI-H226; read-out: TGI
  TGI: 0.696 µM
NCI-H226; read-out: pGI50 (converted)
  GI50: 0.245 µM
NCI-H226; [5]
  CC50: 2.57 µM
NCI-H226; read-out: pTGI (converted)
  TGI: 0.692 µM
SK-MEL-5; read-out: GI50
  GI50: 1.39 µM
SK-MEL-5; [4]
  CC50: 5.19 µM
SK-MEL-5; read-out: TGI
  TGI: 2.69 µM
SK-MEL-5; read-out: pGI50 (converted)
  GI50: 1.38 µM
SK-MEL-5; [5]
  CC50: 5.25 µM
SK-MEL-5; read-out: pTGI (converted)
  TGI: 2.69 µM
KM12; read-out: GI50
  GI50: 1.16 µM
KM12; [4]
  CC50: 7.7 µM
KM12; read-out: TGI
  TGI: 2.99 µM
KM12; read-out: pGI50 (converted)
  GI50: 1.15 µM
KM12; [5]
  CC50: 7.76 µM
KM12; read-out: pTGI (converted)
  TGI: 3.02 µM
OVCAR-5; read-out: GI50
  GI50: 1.88 µM
OVCAR-5; [4]
  CC50: 8.39 µM
OVCAR-5; read-out: TGI
  TGI: 3.98 µM
OVCAR-5; read-out: pGI50 (converted)
  GI50: 1.91 µM
OVCAR-5; [5]
  CC50: 8.32 µM
OVCAR-5; read-out: pTGI (converted)
  TGI: 3.98 µM
IGROV-1 [1]; read-out: GI50
  GI50: 1.31 µM
IGROV-1 [1]; read-out: TGI
  TGI: 3.51 µM
IGROV-1 [1]; read-out: pGI50 (converted)
  GI50: 1.32 µM
IGROV-1 [1]; read-out: pTGI (converted)
  TGI: 3.47 µM
IGROV-1 [2]
  inhibition of growth at 10 µM: ≤ 32%
HOP-62; read-out: GI50
  GI50: 0.576 µM
HOP-62; [4]
  CC50: 6.16 µM
HOP-62; read-out: TGI
  TGI: 2.12 µM
HOP-62; read-out: pGI50 (converted)
  GI50: 0.575 µM
HOP-62; [5]
  CC50: 6.17 µM
HOP-62; read-out: pTGI (converted)
  TGI: 2.14 µM
HCC 2998; read-out: GI50
  GI50: 1.63 µM
HCC 2998; [4]
  CC50: 6.29 µM
HCC 2998; read-out: TGI
  TGI: 3.2 µM
HCC 2998; read-out: pGI50 (converted)
  GI50: 1.62 µM
HCC 2998; [5]
  CC50: 6.31 µM
HCC 2998; read-out: pTGI (converted)
  TGI: 3.16 µM
NCI-H322M; read-out: GI50
  GI50: 1.76 µM
NCI-H322M; [4]
  CC50: 7.94 µM
NCI-H322M; read-out: TGI
  TGI: 3.74 µM
NCI-H322M; read-out: pGI50 (converted)
  GI50: 1.78 µM
NCI-H322M; [5]
  CC50: 7.94 µM
NCI-H322M; read-out: pTGI (converted)
  TGI: 3.72 µM
SK-MEL-28; read-out: GI50
  GI50: 0.474 µM
SK-MEL-28; [4]
  CC50: 4.24 µM
SK-MEL-28; read-out: TGI
  TGI: 1.67 µM
SK-MEL-28; read-out: pGI50 (converted)
  GI50: 0.479 µM
SK-MEL-28; [5]
  CC50: 4.27 µM
SK-MEL-28; read-out: pTGI (converted)
  TGI: 1.66 µM
CCRF-CEM; read-out: GI50
  GI50: 0.265 µM
CCRF-CEM; [4]
  CC50: > 100 µM
CCRF-CEM; read-out: TGI
  TGI: 0.974 µM
CCRF-CEM; read-out: pGI50 (converted)
  GI50: 0.263 µM
CCRF-CEM; [5]
  CC50: > 100 µM
CCRF-CEM; read-out: pTGI (converted)
  TGI: 0.977 µM
HL-60(TB); read-out: GI50
  GI50: 0.862 µM
HL-60(TB); [4]
  CC50: > 100 µM
HL-60(TB); read-out: TGI
  TGI: 5.93 µM
HL-60(TB); read-out: pGI50 (converted)
  GI50: 0.871 µM
HL-60(TB); [5]
  CC50: > 100 µM
HL-60(TB); read-out: pTGI (converted)
  TGI: 5.89 µM
NCI-H23; read-out: GI50
  GI50: 0.719 µM
NCI-H23; read-out: TGI
  TGI: 2.48 µM
NCI-H23; read-out: pGI50 (converted)
  GI50: 0.724 µM
NCI-H23; read-out: pTGI (converted)
  TGI: 2.45 µM
HCT-15; read-out: GI50
  GI50: 0.489 µM
HCT-15; read-out: TGI
  TGI: 2.21 µM
HCT-15; read-out: pGI50 (converted)
  GI50: 0.49 µM
HCT-15; read-out: pTGI (converted)
  TGI: 2.24 µM
NCI-H522; read-out: GI50
  GI50: 1.28 µM
NCI-H522; [4]
  CC50: 6.82 µM
NCI-H522; read-out: TGI
  TGI: 2.96 µM
NCI-H522; read-out: pGI50 (converted)
  GI50: 1.29 µM
NCI-H522; [5]
  CC50: 6.76 µM
NCI-H522; read-out: pTGI (converted)
  TGI: 2.95 µM
A549; read-out: GI50
  GI50: 2.07 µM
A549; [4]
  CC50: > 100 µM
A549; read-out: TGI
  TGI: 5.63 µM
A549; read-out: pGI50 (converted)
  GI50: 2.09 µM
A549; [5]
  CC50: > 100 µM
A549; read-out: pTGI (converted)
  TGI: 5.62 µM
[3]; read-out: GI50
  GI50: 1.53 µM
[3]; read-out: TGI
  TGI: 3.69 µM
[3]; read-out: pGI50 (converted)
  GI50: 1.55 µM
[3]; read-out: pTGI (converted)
  TGI: 3.72 µM
SF-539; read-out: GI50
  GI50: 2.17 µM
SF-539; [4]
  CC50: 22.8 µM
SF-539; read-out: TGI
  TGI: 4.86 µM
SF-539; read-out: pGI50 (converted)
  GI50: 2.19 µM
SF-539; [5]
  CC50: 22.9 µM
SF-539; read-out: pTGI (converted)
  TGI: 4.9 µM
